From ChEMBL document CHEMBL1926614, “Substituted thiazoles V. synthesis and antitumor activity of novel thiazolo[2,3-b]quinazoline and pyrido[4,3-d]thiazolo[3,2-a]pyrimidine analogues” (2012)

What was measured:
Assay type in all cases: functional
HCT-15 = test: Growth inhibition of human HCT15 cells at 10 uM after 48 hrs by coulter counting; conditions: HCT-15, 48 h, read-out: GI
Summary of the method: (§1)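 Single-dose primary screen across the full NCI 60-cell-line panel. Stocks were made in DMSO and diluted in PBS to a final DMSO below 1%. Cultures at 6 × 10⁴ cells/ml were run in duplicate wells alongside PBS/DMSO vehicle controls at 37 °C in humidified 5% CO₂. Data were expressed as percent growth of treated cells.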

UACC-257 = test: Growth inhibition of human UACC257 cells at 10 uM after 48 hrs by coulter counting; conditions: UACC-257, 48 h, read-out: GI
Summary of the method: (§2)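 Single-dose screen in the NCI 60 human tumor cell line panel (nine subpanels). Compounds dissolved in DMSO and diluted in phosphate buffered saline, keeping final DMSO below 1%. Added in duplicate wells to cells at 6 × 10⁴ cells/ml. Controls held PBS and DMSO at matching dilutions. Incubated at 37 °C, humidified, 5% CO₂. Reported as percent growth of treated cells.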

UACC-62 = test: Growth inhibition of human UACC62 cells at 10 uM after 48 hrs by coulter counting; conditions: UACC-62, 48 h, read-out: GI; summary of the method: as §2
CCRF-CEM = test: Growth inhibition of human CCRF-CEM cells at 10 uM after 48 hrs by coulter counting; conditions: read-out: GI; summary of the method: as §1
HL-60(TB) = test: Growth inhibition of human HL-60(TB) cells at 10 uM after 48 hrs by coulter counting; conditions: HL-60, 48 h, read-out: GI
Summary of the method: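 Test compound was dissolved in DMSO and diluted in phosphate-buffered saline to a final DMSO level below 1%. Dilutions were plated in duplicate with cell culture at 6 × 10⁴ cells/ml. Vehicle controls held PBS and DMSO at matching dilutions. Incubation was at 37 °C, humidified, under 5% CO₂. Data were reported as percent growth of treated cells.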

K562 = test: Growth inhibition of human K562 cells at 10 uM after 48 hrs by coulter counting; conditions: K562, 48 h, read-out: GI; summary of the method: as §1
MOLT-4 = test: Growth inhibition of human MOLT4 cells at 10 uM after 48 hrs by coulter counting; conditions: MOLT-4, 48 h, read-out: GI; summary of the method: as §1
RPMI-8226 = test: Growth inhibition of human RPMI8226 cells at 10 uM after 48 hrs by coulter counting; conditions: RPMI-8226, 48 h, read-out: GI; summary of the method: as §1
A549 = test: Growth inhibition of human A549 cells at 10 uM after 48 hrs by coulter counting; conditions: A549, 48 h, read-out: GI; summary of the method: as §1
EKVX = test: Growth inhibition of human EKVX cells at 10 uM after 48 hrs by coulter counting; conditions: read-out: GI; summary of the method: as §1
HOP-62 = test: Growth inhibition of human HOP62 cells at 10 uM after 48 hrs by coulter counting; conditions: HOP-62, 48 h, read-out: GI; summary of the method: as §1
NCI-H226 = test: Growth inhibition of human NCI-H226 cells at 10 uM after 48 hrs by coulter counting; conditions: NCI-H226, 48 h, read-out: GI; summary of the method: as §1
NCI-H23 = test: Growth inhibition of human NCI-H23 cells at 10 uM after 48 hrs by coulter counting; conditions: NCI-H23, 48 h, read-out: GI; summary of the method: as §1
[1] = Growth inhibition of human NCI-322M cells at 10 uM after 48 hrs by coulter counting; conditions: read-out: GI; summary of the method: as §1
NCI-H460 = test: Growth inhibition of human NCI-H460 cells at 10 uM after 48 hrs by coulter counting; conditions: NCI-H460, 48 h, read-out: GI; summary of the method: as §1
NCI-H522 = test: Growth inhibition of human NCI-H522 cells at 10 uM after 48 hrs by coulter counting; conditions: NCI-H522, 48 h, read-out: GI; summary of the method: as §1
HCT-116 = test: Growth inhibition of human HCT116 cells at 10 uM after 48 hrs by coulter counting; conditions: HCT-116, 48 h, read-out: GI; summary of the method: as §1
HT-29 = test: Growth inhibition of human HT-29 cells at 10 uM after 48 hrs by coulter counting; conditions: HT-29, 48 h, read-out: GI; summary of the method: as §1
KM12 = test: Growth inhibition of human KM12 cells at 10 uM after 48 hrs by coulter counting; conditions: KM12, 48 h, read-out: GI; summary of the method: as §1
SF-268 = test: Growth inhibition of human SF268 cells at 10 uM after 48 hrs by coulter counting; conditions: SF-268, 48 h, read-out: GI; summary of the method: as §1
SF-295 = test: Growth inhibition of human SF295 cells at 10 uM after 48 hrs by coulter counting; conditions: SF-295, 48 h, read-out: GI; summary of the method: as §1
SNB-19 = test: Growth inhibition of human SNB19 cells at 10 uM after 48 hrs by coulter counting; conditions: SNB-19, 48 h, read-out: GI; summary of the method: as §1
SNB-75 = test: Growth inhibition of human SNB75 cells at 10 uM after 48 hrs by coulter counting; conditions: SNB-75, 48 h, read-out: GI; summary of the method: as §1
U-251 = test: Growth inhibition of human U251 cells at 10 uM after 48 hrs by coulter counting; conditions: U-251, 48 h, read-out: GI; summary of the method: as §2
LOX IMVI = test: Growth inhibition of human LOXIMVI cells at 10 uM after 48 hrs by coulter counting; conditions: read-out: GI; summary of the method: as §1
M14 = test: Growth inhibition of human M14 cells at 10 uM after 48 hrs by coulter counting; conditions: M14, 48 h, read-out: GI; summary of the method: as §1
MDA-MB-435 = test: Growth inhibition of human MDA-MB-435 cells at 10 uM after 48 hrs by coulter counting; conditions: MDA-MB-435, 48 h, read-out: GI; summary of the method: as §1
SK-MEL-2 = test: Growth inhibition of human SK-MEL-2 cells at 10 uM after 48 hrs by coulter counting; conditions: SK-MEL-2, 48 h, read-out: GI; summary of the method: as §1
SK-MEL-28 = test: Growth inhibition of human SK-MEL-28 cells at 10 uM after 48 hrs by coulter counting; conditions: SK-MEL-28, 48 h, read-out: GI; summary of the method: as §1
SK-MEL-5 = test: Growth inhibition of human SK-MEL-5 cells at 10 uM after 48 hrs by coulter counting; conditions: SK-MEL-5, 48 h, read-out: GI; summary of the method: as §1
NCI/ADR-RES = test: Growth inhibition of human NCI/ADR-RES cells at 10 uM after 48 hrs by coulter counting; conditions: read-out: GI; summary of the method: as §1
A498 = test: Growth inhibition of human A498 cells at 10 uM after 48 hrs by coulter counting; conditions: A498, 48 h, read-out: GI; summary of the method: as §1
ACHN = test: Growth inhibition of human ACHN cells at 10 uM after 48 hrs by coulter counting; conditions: read-out: GI; summary of the method: as §1
CAKI-1 = test: Growth inhibition of human Caki1 cells at 10 uM after 48 hrs by coulter counting; conditions: CAKI-1, 48 h, read-out: GI; summary of the method: as §1
UO-31 = test: Growth inhibition of human UO31 cells at 10 uM after 48 hrs by coulter counting; conditions: UO-31, 48 h, read-out: GI; summary of the method: as §2
DU-145 = test: Growth inhibition of human DU145 cells at 10 uM after 48 hrs by coulter counting; conditions: DU-145, 48 h, read-out: GI; summary of the method: as §1
MCF7 = test: Growth inhibition of human MCF7 cells at 10 uM after 48 hrs by coulter counting; conditions: MCF7, 48 h, read-out: GI; summary of the method: as §1
BT-549 = test: Growth inhibition of human BT549 cells at 10 uM after 48 hrs by coulter counting; conditions: BT-549, 48 h, read-out: GI; summary of the method: as §1
T47D = test: Growth inhibition of human T47D cells at 10 uM after 48 hrs by coulter counting; conditions: read-out: GI; summary of the method: as §2
OVCAR-8 = test: Growth inhibition of human OVCAR8 cells at 10 uM after 48 hrs by coulter counting; conditions: OVCAR-8, 48 h, read-out: GI; summary of the method: as §1
786-0 = test: Growth inhibition of human 786-0 cells at 10 uM after 48 hrs by coulter counting; conditions: 786-0, 48 h, read-out: GI; summary of the method: as §1
SN12C = test: Growth inhibition of human SN12C cells at 10 uM after 48 hrs by coulter counting; conditions: read-out: GI; summary of the method: as §1
TK-10 = test: Growth inhibition of human TK10 cells at 10 uM after 48 hrs by coulter counting; conditions: TK-10, 48 h, read-out: GI; summary of the method: as §2

Compound: CCN1CC2=C(N=C3SC=C(C)N3C2c2ccc(OC)cc2)/C(=C/c2ccc(OC)cc2)C1 (stereo not drawn)
- inhibition of growth at 10 µM (HCT-15): > 10%
- inhibition of growth at 10 µM (UACC-257): > 10%
- inhibition of growth at 10 µM (UACC-62): > 10%
- inhibition of growth at 10 µM (CCRF-CEM): > 10%
- inhibition of growth at 10 µM (HL-60(TB)): > 10%
- inhibition of growth at 10 µM (K562): > 10%
- inhibition of growth at 10 µM (MOLT-4): > 10%
- inhibition of growth at 10 µM (RPMI-8226): > 10%
- inhibition of growth at 10 µM (A549): > 10%
- inhibition of growth at 10 µM (EKVX): > 10%
- inhibition of growth at 10 µM (HOP-62): > 10%
- inhibition of growth at 10 µM (NCI-H226): > 10%
- inhibition of growth at 10 µM (NCI-H23): > 10%
- inhibition of growth at 10 µM [1]: > 10%
- inhibition of growth at 10 µM (NCI-H460): > 10%
- inhibition of growth at 10 µM (NCI-H522): > 10%
- inhibition of growth at 10 µM (HCT-116): > 10%
- inhibition of growth at 10 µM (HT-29): > 10%
- inhibition of growth at 10 µM (KM12): > 10%
- inhibition of growth at 10 µM (SF-268): > 10%
- inhibition of growth at 10 µM (SF-295): > 10%
- inhibition of growth at 10 µM (SNB-19): > 10%
- inhibition of growth at 10 µM (SNB-75): 12.5%
- inhibition of growth at 10 µM (U-251): > 10%
- inhibition of growth at 10 µM (LOX IMVI): > 10%
- inhibition of growth at 10 µM (M14): > 10%
- inhibition of growth at 10 µM (MDA-MB-435): > 10%
- inhibition of growth at 10 µM (SK-MEL-2): > 10%
- inhibition of growth at 10 µM (SK-MEL-28): > 10%
- inhibition of growth at 10 µM (SK-MEL-5): > 10%
- inhibition of growth at 10 µM (NCI/ADR-RES): > 10%
- inhibition of growth at 10 µM (A498): > 10%
- inhibition of growth at 10 µM (ACHN): > 10%
- inhibition of growth at 10 µM (CAKI-1): > 10%
- inhibition of growth at 10 µM (UO-31): 35.5%
- inhibition of growth at 10 µM (DU-145): > 10%
- inhibition of growth at 10 µM (MCF7): > 10%
- inhibition of growth at 10 µM (BT-549): > 10%
- inhibition of growth at 10 µM (T47D): > 10%
- inhibition of growth at 10 µM (OVCAR-8): > 10%
- inhibition of growth at 10 µM (786-0): > 10%
- inhibition of growth at 10 µM (SN12C): > 10%
- inhibition of growth at 10 µM (TK-10): > 10%
